# Compound activity deposited in PubChem BioAssay by several laboratories.
# JMJD2C inh = human JMJD2C demethylase inhibition. Q9H3R0. GST-JMJD2C(1-420) H3K9me3 demethylation, DELFIA europium. inhibition, % at 2.35 µM. hit rate 0.069% among 330,000. AID 2099;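 active = more than half of a compound's replicate wells show inhibition beyond 50%, single wells judged on their own value; inconclusive = some, but no more than half, of replicates pass 50% inhibition; inactive = no replicate passes 50% inhibition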;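 also: signal counts dimethyl H3K9 product captured on neutravidin plate; 0% = median of DMSO wells and 100% = 0.3 times that DMSO median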
# NR2E3 ag-1 = human photoreceptor-specific nuclear receptor agonism; CHO-S Gal4-NCOR/VP16-NR2E3 two-hybrid, luciferase; inhibition of corepressor binding, % at 3.98 µM; hit rate 0.35% among 360,000; AID 602229;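 active = inhibition above the mean of all tested compounds plus 3 SD, cut at about 70% in these data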;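 also: 0% = DMSO with NR2E3 transfected cells and 100% = cells lacking NR2E3 construct; higher means lower luciferase signal from less NR2E3 corepressor binding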
# NR2E3 ag-2 = NR2E3 (human) agonism; GST-NR2E3/biotin-RetCOR TR-FRET, 1536-well; inhibition of corepressor binding, % at 4.78 µM; hit rate 0.12% among 320,000; AID 2300;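 active = percent inhibition above the cutoff of mean plus 3 SD of all tested compounds, set per screening campaign, cut at about 20% in these data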;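 also: 0% = DMSO wells and 100% = biotin wells as full block of FRET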
#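 Material – GST-tagged NR2E3 plus biotinylated RetCOR corepressor · Quantity – NR2E3 fusion 1.35 nM · Times – 5 h incubation at 4 °C · Medium – pH 7.5 Tris-based buffer · Technique – TR-FRET, Eu(K)-anti-GST donor, streptavidin-D2 acceptor, ex 340, em 617/671 nm · Benchmarks – high control biotin, low control 0.6% DMSO · Format – 1536-well plates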
# KLK7 zymogen act = activates the human kallikrein-7 zymogen | P49862 | purified proKLK7, EDANS-DABCYL substrate fluorescence; 100% is mature enzyme control, 0% vehicle | activation, % at 7 µM | hit rate 0.9% among 370,000 | AID 652039;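 active = activation above the mean of all tested compounds plus 3 SD, computed per campaign excluding outliers beyond control limits, cut at about 13% in these data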
# Target sequence (P49862 whole entry, looked up): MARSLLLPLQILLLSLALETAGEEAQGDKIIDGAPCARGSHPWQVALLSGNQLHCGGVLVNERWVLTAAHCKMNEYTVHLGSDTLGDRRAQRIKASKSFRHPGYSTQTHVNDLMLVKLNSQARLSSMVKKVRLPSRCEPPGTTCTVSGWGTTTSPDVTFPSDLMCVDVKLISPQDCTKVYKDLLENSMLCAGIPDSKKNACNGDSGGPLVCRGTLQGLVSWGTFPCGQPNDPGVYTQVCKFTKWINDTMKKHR
# ADAM10 inh = ADAM10 inhibition, QFRET primary screen | inhibition, % at 7 µM | hit rate 0.62% among 370,000 | recombinant ADAM10, EDANS/DABCYL FRET peptide cleavage, 3 h | O14672;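 active = inhibition above a per-campaign cutoff equal to the mean of compounds falling between control-based bounds plus 3 SD, cut at about 20% in these data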;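 also: 0% = DMSO wells while the 100% control is not disclosed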
# Target sequence (O14672 214-748 limits assumed): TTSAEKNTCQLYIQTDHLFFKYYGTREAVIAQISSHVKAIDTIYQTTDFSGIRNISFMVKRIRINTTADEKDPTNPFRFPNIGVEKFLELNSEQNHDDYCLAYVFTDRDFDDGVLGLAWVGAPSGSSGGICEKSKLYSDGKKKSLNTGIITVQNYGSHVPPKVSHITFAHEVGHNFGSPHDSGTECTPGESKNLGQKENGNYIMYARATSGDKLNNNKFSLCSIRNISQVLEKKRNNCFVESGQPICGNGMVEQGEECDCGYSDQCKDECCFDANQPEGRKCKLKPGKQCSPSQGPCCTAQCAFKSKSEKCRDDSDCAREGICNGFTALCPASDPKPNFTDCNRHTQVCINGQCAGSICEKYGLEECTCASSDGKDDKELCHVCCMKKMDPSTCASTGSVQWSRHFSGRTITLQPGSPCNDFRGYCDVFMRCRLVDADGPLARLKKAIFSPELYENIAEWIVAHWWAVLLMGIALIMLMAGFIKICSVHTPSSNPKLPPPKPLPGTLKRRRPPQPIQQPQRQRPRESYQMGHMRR
# ADAM17 inh = inhibitors of human ADAM17; P78536; hit rate 0.83% among 370,000; recombinant ADAM17, EDANS/DABCYL FRET peptide cleavage; inhibition, % at 6.95 µM; AID 720648;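 active = inhibition above the mean of compounds lying between control limits plus 3 SD, set per campaign, cut at about 8.5% in these data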;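 also: 0% = DMSO-only wells as the low control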
# NR2E3 ag confirm = confirmation of human NR2E3 agonists; shares compounds with NR2E3 ag-1; CHO-S mammalian two-hybrid NR2E3-NCOR, luciferase luminescence; inhibition, % at 3.98 µM; hit rate 51% among 2,300;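 active = average inhibition above a cutoff equal to the mean inhibition of all tested compounds plus one SD, cut at about 70% in these data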;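 also: 0% = DMSO in NR2E3 cells and 100% = DMSO in cells lacking NR2E3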
# VP16 counter = reduces GAL4-VP16 reporter signal in NR2E3 counterscreen; AID 624379; shares compounds with NR2E3 ag-1; CHO-S GAL4-VP16 luciferase reporter, luminescence; hit rate 29% among 2,300; inhibition, % at 3.98 µM;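 active = mean inhibition above a cutoff equal to the average over all tested compounds plus one standard deviation, cut at about 70% in these data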;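 also: luciferase from a UAS reporter driven by GAL4-VP16 transactivation; 0% = DMSO with VP16-transfected cells and 100% = DMSO with cells lacking VP16; higher means less reporter light so more repression of VP16 activity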
# proKLK7 act conf = proKLK7 activation, confirmation; shares compounds with KLK7 zymogen act; hit rate 68% among 3,200; purified proKLK7, EDANS-DABCYL substrate fluorescence; scaled: vehicle 0, mature enzyme 100; activation, % at 7 µM; AID 686949;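 active = activation, as change over the incubation, above the mean of all tested compounds plus 3 SD, cut at about 13% in these data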
# EDANS interfere = fluorescence interference counter-screen for KLK7 activators; shares compounds with KLK7 zymogen act; EDANS-DABCYL substrate fluorescence interference, no enzyme, 4 h; solvent 0%, active enzyme control 100%; activation, % at 7 µM; hit rate 80% among 3,200; AID 686952;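 active = activation above the all-compound mean plus 3 SD, ignoring values outside control-based bounds, cut at about 4.8% in these data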;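 also: value is the 4 h activation minus the activation read at time zero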
# EDANS interf = optically interferes with EDANS-DABCYL fluorescence, kallikrein-7 activator counter-screen; shares compounds with KLK7 zymogen act; EDANS-DABCYL peptide fluorescence interference, no enzyme; EC50, µM; hit rate 20% among 250;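 active = compounds that raise the fluorescence signal in this interference counterscreen, with EC50 at or below 10 µM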;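 also: intact quenched peptide substrate alone read at 355 nm excitation and 520 nm emission; signal is fluorescence gain from T0 to T4 after four hours at room temperature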
# ADAM10 confirm = human ADAM10 inhibition, confirmation; shares compounds with ADAM10 inh; ADAM10 QFRET peptide cleavage, EDANS fluorescence; inhibition, % at 6.95 µM; hit rate 1% among 2,100;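 active = inhibition above about 20% chosen separately for each screening run, limit read from the data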;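 also: 0% = DMSO wells and 100% = marimastat wells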
# ADAM17 ctr = inhibits human ADAM17 in ADAM10 exosite counter-screen | shares compounds with ADAM10 inh | ADAM17 QFRET peptide cleavage, EDANS fluorescence | inhibition, % at 6.95 µM | hit rate 0.5% among 2,100;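 active = mean triplicate inhibition above the solvent-only control wells' mean plus 3 SD, cut at about 12% in these data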;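 also: 0% = DMSO wells and 100% = marimastat wells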
# ADAM10 counter = counter-screen for ADAM17 exosite inhibitors: inhibitors of human ADAM10; inhibition, % at 6.95 µM; recombinant ADAM10, EDANS/DABCYL FRET peptide cleavage, 3 h; hit rate 47% among 2,900; shares compounds with ADAM17 inh;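 active = mean inhibition over the triplicate runs exceeds the activity threshold set in the earlier primary screen, cut at about 20% in these data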;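 also: 0% = DMSO wells and 100% = marimastat wells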
# ADAM17 confirm = confirmation of inhibitors of human ADAM17. inhibition, % at 6.95 µM. shares compounds with ADAM17 inh. hit rate 65% among 2,900. recombinant ADAM17, EDANS/DABCYL QFRET peptide cleavage;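 active = mean inhibition across replicates above the hit cutoff set in the primary screen, cut at about 8.5% in these data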;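 also: 0% = DMSO wells and 100% = marimastat wells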
# Starred values were filed as active, the others as inactive; i = inactive; ? = inconclusive; . = no result given. This is a sample that favours compounds with a hit; in the whole collection about 2.5% have one here.
SMILES,JMJD2C inh,NR2E3 ag-1,NR2E3 ag-2,KLK7 zymogen act,ADAM10 inh,ADAM17 inh,proKLK7 act conf,EDANS interfere,others
CC1CN(CC(=O)c2ccccc2Cl)CC(C)O1 (stereo not drawn),-26.3,-14.4,0.9,15.8*,4.8,-2.0,0.4,0.0,
CCOc1ccc(-c2cc(C)[n+](CCO)c(-c3ccc(OCC)cc3)c2)cc1,5.5,-20.6,-0.3,94.2*,i,-425.4,69.6*,69.0*,
COc1cc(C)cc2oc(=O)c(CC(=O)N3C[C@H]4C[C@@H](C3)c3cccc(=O)n3C4)c(C)c12,i,-34.6,0.4,21.6*,i,-250.0,15.3*,16.8*,
O=C(CN1C(=O)[C@@H](Cc2c[nH]c3ccccc23)N=C(c2ccccc2)c2ccccc21)NC1CCCCC1,.,.,.,-0.1,12.2,8.4,.,.,
COc1cc2c(cc1OC)[C@H]1C(=O)c3ccc4c(c3O[C@H]1CO2)C[C@@H](C(C)(C)O)O4,2.2,30.6,.,1.4,-5.5,-0.1,.,.,
CC(=O)N1CCC2(CC1)CC(=O)c1cc(OCC(=O)N3CCC4(CC3)OCCO4)ccc1O2,33.9,-28.7,1.1,36.0*,i,-354.0,70.0*,64.6*,
O=c1c2ccccc2nc(/C=C/c2ccc(O)cc2)n1-c1cccc(O)c1,21.0,16.1,0.2,214.4*,-196.4,-77.5,206.8*,77.8*,
CCC(C)C1NC(=O)C(NC(=O)C(CC(C)C)N(C)C(=O)C2CCCN2C(=O)C(C)O)C(C)OC(=O)C(Cc2ccc(OC)cc2)N(C)C(=O)C2CCCN2C(=O)C(CC(C)C)NC(=O)[C@H](C)C(=O)[C@H](C(C)C)OC(=O)CC1O (stereo partly drawn),.,102.1*,.,0.1,25.9*,11.8*,.,.,NR2E3 ag confirm=98.7*;VP16 counter=99.6*;ADAM10 confirm=-0.3;ADAM17 ctr=-0.7;ADAM10 counter=2.4;ADAM17 confirm=5.0
CCOCCCn1c(N)c(C(=O)Nc2sc3c(c2C(=O)OC)CCCC3)c2nc3ccccc3nc21,?,16.6,-3.5,28.0*,i,-456.5,0.8,1.1,
COc1ccc2c(c1)[nH]c1c(C)nccc12,.,-42.6,4.3,46.6*,i,-336.4,19.6*,11.0*,EDANS interf=i
Cc1ccccc1CCC[C@H](CC1CCCCC1)CN(C)C(=O)Oc1ccccc1,.,.,.,-0.1,-3.1,-5.9,.,.,
CN1Cc2c(c(C#N)c(N)n(C)c2=S)CC1(C)C,3.8,-22.9,1.8,.,.,.,.,.,
CC(=O)OC1(C)CC(C)C(=O)C(C(O)CC2CC(=O)NC(=O)C2)C1 (stereo not drawn),.,104.7*,.,-0.3,-8.3,0.4,.,.,NR2E3 ag confirm=98.8*;VP16 counter=99.3*
CC[C@H](C(N)=O)N1CCCC1=O,.,.,.,-0.6,2.3,-0.2,.,.,
O=C1N(c2nncs2)CCN1[N+](=O)[O-],1.7,-7.2,-2.6,0.0,3.9,-2.9,.,.,
O=C(NCCN1CCC2(CC1)C(=O)NCN2c1ccccc1)c1ccc(Cl)c(Cl)c1,.,.,.,0.3,1.7,-0.6,.,.,
Cc1cc(=O)oc2cc3c(cc12)CCCN3,-17.1,-30.1,-4.3,59.5*,i,i,66.0*,62.5*,
COc1ccc(-n2c(/C=C/c3ccc(O)cc3)nc3ccccc3c2=O)cc1,1.1,6.8,-0.3,-0.3,-9.3,-2.1,.,.,
CN(C)c1ccc(/C=C2/C(=N\O)C3CCN2CC3)cc1,0.7,-43.9,-5.4,55.7*,-56.4,-21.6,130.4*,152.9*,
COc1ccc2cc(C(=O)C3CCCN(C4CCOCC4)C3)ccc2c1 (stereo not drawn),4.9,17.3,0.9,138.7*,i,-473.0,4.2,20.4*,
CC(=O)N1CCC2(CC1)CC(=O)c1cc(OCC(=O)N3CCN(C)CC3)ccc1O2,0.8,22.0,1.6,41.7*,i,-474.8,63.0*,68.2*,
CN1c2ccc(Br)cc2[C@H]2NCC[C@H]2[C@H]1CO,.,.,.,1.0,-150.7,-34.9,.,.,
Cc1cc(C)cc(OCCOc2cccc(C=C3C(=O)NC(=O)NC3=O)c2)c1,67.7*,-55.3,0.8,0.2,0.7,0.3,.,.,
Cn1cc(C(O)CN2CCCCC2)c2ccccc21 (stereo not drawn),-4.3,-16.4,1.9,0.3,3.8,1.7,.,.,
N=c1c2c(-c3ccccc3)c(-c3ccccc3)n(Cc3ccccc3)c2ncn1C1CCC(O)CC1 (stereo not drawn),.,.,.,-0.3,1.2,-0.1,.,.,
CC(=O)N1c2ccccc2C(c2ccccc2)=NCC1C(=O)NCc1ccccc1 (stereo not drawn),.,.,.,0.1,-3.1,-1.2,.,.,
c1ccc(-c2ccc3c(c2)CNCc2cnnn2-3)cc1,.,-3.3,.,0.4,-13.0,-3.6,.,.,
CCOP(=O)(CCP(=O)(OCC)OCC)OCC.C[CH2][Sn]([Cl])([Cl])[CH2]C,.,91.5*,.,-0.1,-9.0,2.8,.,.,NR2E3 ag confirm=99.6*;VP16 counter=-40.6
Cc1cc(O)c2c(C)c(CC(=O)N3C[C@H]4C[C@@H](C3)c3cccc(=O)n3C4)c(=O)oc2c1,9.6,-39.0,-3.3,-6.0,-72.2,-14.8,.,.,
CCN1/C(=C\C=C\C2=[N+](CC)c3ccccc3C2(C)C)C(C)(C)c2ccccc21,-13.2,103.8*,6.6,.,.,.,.,.,
